Calls of active or inactive are those of the source. The calls are words filed in the database; no cut-off is given here.
Legend:
[1] = target: T1, Presequence protease, mitochondrial (Homo sapiens) (UniProt Q5JRX3); experiment: Agonist activity at human PreP assessed as degradation of fluorogenic substrate V at 1 uM measured for 10 mins by fluorometric analysis
T1 sequence (whole entry): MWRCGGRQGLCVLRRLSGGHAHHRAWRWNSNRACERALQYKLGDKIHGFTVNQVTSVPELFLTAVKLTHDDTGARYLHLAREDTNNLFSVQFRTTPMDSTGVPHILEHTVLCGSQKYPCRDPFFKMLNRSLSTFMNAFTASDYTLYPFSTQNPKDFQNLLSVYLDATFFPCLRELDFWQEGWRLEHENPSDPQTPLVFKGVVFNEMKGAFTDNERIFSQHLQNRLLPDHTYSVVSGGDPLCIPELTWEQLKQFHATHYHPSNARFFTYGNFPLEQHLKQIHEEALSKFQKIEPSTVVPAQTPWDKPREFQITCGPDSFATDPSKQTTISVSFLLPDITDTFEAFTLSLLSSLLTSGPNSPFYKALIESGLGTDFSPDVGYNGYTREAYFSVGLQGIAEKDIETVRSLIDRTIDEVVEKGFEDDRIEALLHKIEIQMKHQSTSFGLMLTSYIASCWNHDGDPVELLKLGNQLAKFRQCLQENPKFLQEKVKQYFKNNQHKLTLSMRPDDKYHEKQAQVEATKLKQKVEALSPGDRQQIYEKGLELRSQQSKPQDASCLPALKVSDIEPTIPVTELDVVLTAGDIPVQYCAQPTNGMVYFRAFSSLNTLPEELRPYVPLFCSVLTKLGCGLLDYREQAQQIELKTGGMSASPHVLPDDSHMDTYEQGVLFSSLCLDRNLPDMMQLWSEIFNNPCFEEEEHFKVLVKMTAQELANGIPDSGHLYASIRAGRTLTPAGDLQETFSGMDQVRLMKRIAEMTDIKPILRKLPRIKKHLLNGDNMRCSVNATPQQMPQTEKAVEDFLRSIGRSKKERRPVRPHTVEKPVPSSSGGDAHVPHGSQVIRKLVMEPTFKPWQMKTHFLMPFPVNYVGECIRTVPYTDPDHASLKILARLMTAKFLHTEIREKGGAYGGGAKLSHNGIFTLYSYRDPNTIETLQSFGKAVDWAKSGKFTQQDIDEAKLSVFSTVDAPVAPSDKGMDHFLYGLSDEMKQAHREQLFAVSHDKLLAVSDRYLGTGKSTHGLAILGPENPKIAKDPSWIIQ

[2] = target: T2, Presequence protease, mitochondrial (Homo sapiens, UniProt Q5JRX3); experiment: Agonist activity at human PreP assessed as degradation of fluorogenic substrate V measured for 10 mins by fluorometric analysis
T2 sequence (Q5JRX3 whole entry): T1 sequence (whole entry)

[3] = target: T2, Presequence protease, mitochondrial; experiment: Agonist activity at human PreP assessed as degradation of ATP synthase pF1beta subunit (2 to 56) after 2.5 hrs by Immunoblotting assay; settings: in the assay text read “(2 to 54)” for “(2 to 56)”
Procedure, shortened: (§1)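 Purified human PreP (1 μg) incubated with biotin-labeled pF1β (2–54) presequence peptide (0.02 μg) in 20 mM HEPES-KOH pH 8.0, 10 mM MgCl2, with compound at 0.00001–100 μM, for 2.5 h. Reactions were stopped with sample buffer and resolved on 12% Bis-Tris gel. Blot probed with anti-F1β (1:2000), HRP anti-rabbit, ECL. Bands quantified by densitometry versus hPreP alone. EC50 from nonlinear log(agonist) vs normalized response fit.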

[4] = target: T1, Presequence protease, mitochondrial (Homo sapiens); experiment: Agonist activity at human PreP assessed as degradation of ATP synthase pF1beta subunit (2 to 56) after 2.5 hrs by Immunoblotting assay relative to control; settings: in the assay text read “(2 to 54)” for “(2 to 56)”; procedure, shortened: as §1
[5] = target: T1, Presequence protease, mitochondrial (Homo sapiens); experiment: Agonist activity at human PreP assessed as degradation of biotin-labeled amyloid beta (1 to 42) after 2.5 hrs by Immunoblotting assay relative to control
Procedure, shortened: (§2)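 Biotin-labeled Aβ(1–42) (0.02 μg) incubated 2.5 h with 1 μg purified hPreP in 20 mM HEPES-KOH pH 8.0 with 10 mM MgCl2, compound 0.00001–100 μM. Products were run on 12% Bis-Tris gel and transferred to nitrocellulose. Membrane dried and blocked in 2% milk-PBS, then probed with ExtrAvidin peroxidase and ECL. Degradation measured relative to enzyme alone. EC50 from nonlinear log(agonist) vs normalized response regression.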

[6] = target: T1, Presequence protease, mitochondrial (Homo sapiens); experiment: (§3) Agonist activity at human PreP assessed as degradation of biotin-labeled amyloid beta (1 to 42) after 2.5 hrs by Immunoblotting assay; procedure, shortened: as §2
[7] = target: T2, Presequence protease, mitochondrial; experiment: as §3; procedure, shortened: as §2
[8] = target: T1, Presequence protease, mitochondrial (Homo sapiens); experiment: Agonist activity at human PreP assessed as degradation of biotin-labeled amyloid beta (1 to 42) up to 1 uM after 2.5 hrs by Immunoblotting assay; procedure, shortened: as §2
[9] = target: T1, Presequence protease, mitochondrial (Homo sapiens); experiment: Agonist activity at human PreP assessed as degradation of ATP synthase pF1beta subunit (2 to 54) after 2.5 hrs by Immunoblotting assay
[10] = target: T1, Presequence protease, mitochondrial (Homo sapiens); experiment: Agonist activity at human PreP assessed as degradation of ATP synthase pF1beta subunit (2 to 54) at 1 uM after 2.5 hrs by Immunoblotting assay

fold change (FC) [1]: 1.8
EC50 [2]: 57 nM
EC50 [3]: 601 nM
Activity [4]: 55%
Activity [5]: 54%
Activity [6]: Dose-dependent effect
EC50 [7]: 402 nM
Activity [8]: Active
Activity [9]: Dose-dependent effect
Activity [10]: Active
Structure (SMILES): O=[N+]([O-])c1ccc2c(c1)N(Cc1cc(Br)ccc1O)C(c1cc(Br)ccc1O)N2Cc1cc(Br)ccc1O (stereo not given)
